Measured values published in ChEMBL document CHEMBL1123449, “9,11-Epoxy-9-homo-14-oxaprosta-5-enoic acid derivatives. Novel inhibitors of fatty acid cyclooxygenase” (J Med Chem, 1986).

What was measured:
[1] = organism: Homo sapiens; test: In vitro inhibition of arachidonic acid induced platelet aggregation of human platelet-rich plasma; type: functional; conditions: read-out: I50
How it was run: (§1)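 Aggregation of human platelet-rich plasma triggered with arachidonic acid at 800 μM. The method follows an earlier report, and the value is given as I50.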

[2] = organism: Homo sapiens; test: In vitro ability to inhibit adenosine diphosphate induced platelet aggregation (ADPIPA) of human platelet-rich plasma (PRP); type: functional; conditions: read-out: I50
[3] = organism: Homo sapiens; test: In vitro ability to cause dose dependent inhibition of arachidonic acid (AA) conversion to thromboxane A2 (TXA2 ); type: functional; conditions: read-out: I50
How it was run: (§2)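 Compound incubated with platelet lysate at several concentrations. Read-out is inhibition of arachidonic acid conversion to TXA2, measured as TXB2 production, and to PGE2. The value is given as I50.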

[4] = organism: Homo sapiens; test: In vitro ability to cause dose dependent inhibition of arachidonic acid (AA) conversion to PGE-2; type: functional; conditions: read-out: I50; how it was run: as §2
[5] = organism: Homo sapiens; test: In vitro ability to inhibit arachidonic acid induced platelet aggregation (AAIPA) of human platelet-rich plasma (PRP); type: functional; how it was run: as §1
[6] = organism: Homo sapiens; test: In vitro ability to inhibit adenosine diphosphate induced platelet aggregation (ADPIPA) of human platelet-rich plasma (PRP), and I50 value was reported from single determination.; type: functional, organism-based; conditions: read-out: I50

| Compound | IC50 ([1]; Homo sapiens, Plasma) | further results |
| --- | --- | --- |
| CCCCCCCO[C@H]1C2CCC(O2)[C@@H]1C/C=C\CCCC(=O)O (stereo partly drawn) | 120 µM |  |
| O=C(O)CCC/C=C\CC1C2CCC(O2)C1COCC1CCCCC1 (stereo not drawn) | 165 µM |  |
| O=C(O)CCCCC1CC2C3CCC(O3)C2CO1 (stereo not drawn) | > 1000 µM |  |
| CC(=O)Oc1ccccc1C(=O)O [ASPIRIN] | 185 µM |  |
| CCCCCC(C)OCC1C2CCC(O2)C1C/C=C\CCCC(=O)O (stereo in doubt; form 2) |  | IC50 [1]: 3.2 µM |
| CCCCCCOC(C)C1C2CCC(O2)C1CC=CCCCC(=O)O (stereo not drawn) | 14 µM |  |
| O=C(O)CCC/C=C\CC1C2CCC(O2)C1COCCCc1ccccc1 (stereo not drawn) | 26 µM |  |
| CCCCCCCO[C@@H]1C2CCC(O2)[C@@H]1C/C=C\CCCC(=O)O (stereo partly drawn) | 340 µM |  |
| CCCCCCOC[C@@H]1C2CCC(O2)[C@H]1C/C=C\CCCC(=O)O (stereo in doubt; 9) |  | IC50 [1]: 25 µM |
| CCCCC[C@H](O)/C=C/[C@@H]1C2CCC(O2)[C@@H]1C/C=C\CCCC(=O)O (stereo partly drawn) |  | IC50 [2]: 300 µM |
| CCCCCCOC[C@@H]1C2CCC(O2)[C@H]1C/C=C\CCCC(=O)O (stereo in doubt; 1) |  | IC50 [3]: 6.3 µM; IC50 [2]: > 1000 µM; IC50 ([4]; Homo sapiens): 3.8 µM; IC50 [4]: 6.3 µM; IC50 [1]: 0.5 µM |
| CCCCCCCCOCC1C2CCC(O2)C1C/C=C\CCCC(=O)O (stereo not drawn) | 32 µM |  |
| CCCCCCOC[C@@H]1C2CCC(O2)[C@@H]1C/C=C\CCCC(=O)O (stereo in doubt; 10) |  | IC50 [1]: 10 µM |
| CCCCCOCCC1C2CCC(O2)C1C/C=C\CCCC(=O)O (stereo not drawn) | 105 µM |  |
| CCCCCC(C)OCC1C2CCC(O2)C1C/C=C\CCCC(=O)O (stereo in doubt; form 1) |  | IC50 [1]: 23 µM |
| CC/C=C/CCOCC1C2CCC(O2)C1C/C=C\CCCC(=O)O (stereo not drawn) | 0.5 µM |  |
| CCCCC(C)COCC1C2CCC(O2)C1C/C=C\CCCC(=O)O (stereo not drawn) | 7.4 µM |  |
| COCC1C2CCC(O2)C1C/C=C\CCCC(=O)O (stereo not drawn) | 22 µM |  |
| CCCC[C@@H](O)/C=C/C1C2CCC(O2)C1C/C=C\CCCC(=O)O (stereo partly drawn) |  | AC50 [5]: 2500 nM |
| CCC/C=C/COCC1C2CCC(O2)C1C/C=C\CCCC(=O)O (stereo not drawn) | 0.3 µM |  |
| CCC/C=C\COCC1C2CCC(O2)C1C/C=C\CCCC(=O)O (stereo not drawn) | 3.3 µM |  |
| CCCCCCOC[C@@H]1C2CCC(O2)[C@@H]1C/C=C\CCCC(=O)O (single isomer, unassigned; (-)) |  | IC50 [1]: 38.5 µM |
| CCCC#CCOCC1C2CCC(O2)C1C/C=C\CCCC(=O)O (stereo not drawn) | 0.2 µM |  |
| CCCCC[C@H](O)/C=C/[C@H]1C2CCC(O2)[C@@H]1C/C=C\CCCC(=O)O (stereo partly drawn) | 0.3 µM | IC50 [6]: 1600 nM |
| COc1ccc2c(c1)c(CC(=O)O)c(C)n2C(=O)c1ccc(Cl)cc1 [INDOMETHACIN] | 4 µM |  |
| C=CCOCC1C2CCC(O2)C1C/C=C\CCCC(=O)O (stereo not drawn) | 6 µM |  |
| CCCCCCOC[C@@H]1C2CCC(O2)[C@H]1C/C=C\CCCC(=O)O (stereo in doubt; 11) |  | IC50 [1]: 18 µM |
| CCCCCCOCC1C2CCC(O2)C1CCCCCCC(=O)O (stereo not drawn) | 0.2 µM |  |
